Source: ChEMBL document CHEMBL3769305, “Glucose-functionalized amino-OPEs as biocompatible photosensitizers in PDT” (Eur J Med Chem, 2016)
The source made the active and inactive calls. The rule behind the calls is not given here.

Key:
[1] = Drug uptake in endoplasmic reticulum of human Hep2 cells at 1 uM after 6 hrs by ER-tracker dye-based fluorescence microscopy; assay type: ADME, cell-based; settings: hep-2, 6 h
Summary of the method: (§1)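 Cells grown on glass coverslips were incubated with 1×10^-6 M photosensitizer for 6 h at 37 °C, washed twice in PBS and imaged live by fluorescence microscopy. Organelle probes (ER-Tracker, ex 374/em 430 nm; NBD-Golgi, ex 466/em 536 nm) were applied for 30 min at the supplier's concentrations, and their patterns were compared with the compound signal.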

[2] = Dark toxicity against human HeLa cells assessed as cell survival at 3 uM incubated for 6 hrs measured after 24 hrs by MTT assay; assay type: cell-based; settings: read-out: Survival
Summary of the method: (§2)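 Cells (HaCaT and HeLa in DMEM, HEp-2 in RPMI, each with 10% FBS, at 37 °C and 5% CO2) were treated at 60–70% confluence. The compound was added from a 10^-3 M DMSO stock in medium with 1% FBS (final DMSO <0.5%) at 3·10^-6 to 2.5·10^-5 M and kept in the dark (6 h per table footnote, 18 h per methods). After 24 h, MTT at 50 µg/mL for 4 h, read at 542 nm as % of control OD.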

[3] = Dark toxicity against human Hep2 cells assessed as cell survival at 5 uM incubated for 6 hrs measured after 24 hrs by MTT assay; assay type: cell-based, HEp-2; settings: read-out: Survival; summary of the method: as §2
HaCaT [4] = assay: Phototoxicity against human HaCaT cells assessed as cell lethality at 3 to 250 uM incubated for 6 hrs followed by UV irradiation at 0.5 J/cm'2 measured after 24 hrs by MTT assay; assay type: cell-based
Summary of the method: (§3)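 Cultures at 60–70% confluence were loaded with the photosensitizer for 6 h in medium with 1% FBS and <0.5% DMSO. Medium was then replaced and cells were irradiated with UVA (300–400 nm, 15.9 W/m² at 10 cm), then washed and kept in complete medium for 24 h. Survival was read by MTT (50 µg/mL, 4 h, 542 nm) as % of untreated control OD.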

[5] = Induction of microtubule disruption in human HaCaT cells assessed as appearance of apoptotic morphology at LD50 after 24 hrs by immunofluorescence assay in presence of UVA light; assay type: cell-based
[6] = Dark toxicity against human HaCaT cells assessed as cell survival at 3 uM incubated for 6 hrs measured after 24 hrs by MTT assay; assay type: cell-based; settings: read-out: Survival; summary of the method: as §2
[7] = Drug uptake in human Hep2 cells at 1 uM after 6 hrs by fluorescence microscopy; assay type: ADME, cell-based; settings: hep-2, 6 h
Summary of the method: (§4)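 Cells on glass coverslips at 60–70% confluence were exposed to 1×10^-6 M compound in medium with 1% FBS (DMSO <0.5%) for 6 h at 37 °C. After two PBS washes they were imaged live under UV excitation (365 nm), with blue excitation (460–490 nm) also used. Untreated cells served as autofluorescence controls.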

HEp-2 [8] = assay: Induction of cell morphological changes in human Hep2 cells assessed as cell detachment from substrate at 3 to 5 uM after 24 hrs by Hoechst 33258 staining-based phase contrast microscopy in presence of UVA light; assay type: functional
HeLa [9] = assay: Induction of microtubule disruption in human HeLa cells assessed as appearance of extrapoles at LD50 after 24 hrs by immunofluorescence assay in presence of UVA light; assay type: cell-based
HeLa [10] = assay: Induction of apoptotic morphological changes in human HeLa cells at LD50 after 24 hrs by Hoechst 33258 staining-based fluorescence microscopy in presence of UVA light; assay type: functional, cell-based
HEp-2 [11] = assay: Induction of apoptosis in human Hep2 cells at LD50 after 24 hrs by acridine orange/ethidium bromide staining-based assay in presence of 0.25 to 0.5 J/cm'2 UVA light; assay type: functional, cell-based
[12] = Drug uptake in golgi apparatus of human HaCaT cells at 1 uM after 6 hrs by NBD dye-based fluorescence microscopy; assay type: ADME, cell-based; summary of the method: as §1
[13] = Phototoxicity against human Hep2 cells incubated for 6 hrs followed by UV irradiation at 0.25 J/cm'2 measured after 24 hrs by MTT assay; assay type: functional, HEp-2; summary of the method: as §3
HEp-2 [14] = assay: Induction of microtubule disruption in human Hep2 cells assessed as increase in mitotic index at LD50 after 24 hrs by immunofluorescence assay in presence of UVA light; assay type: cell-based
HeLa [15] = assay: Induction of cell morphological changes in human HeLa cells assessed as deep deformation of cell membrane at LD90 after 24 hrs by Hoechst 33258 staining-based phase contrast microscopy in presence of 1 to 2 J/Cm'2 UVA light; assay type: functional
HaCaT [16] = assay: Induction of morphological changes in human HaCaT cells assessed as nuclear retraction at LD50 after 24 hrs by Hoechst 33258 staining-based fluorescence microscopy in presence of UVA light; assay type: cell-based
HEp-2 [17] = assay: Induction of cell morphological changes in human Hep2 cells assessed as deep deformation of cell membrane at LD90 after 24 hrs by Hoechst 33258 staining-based phase contrast microscopy in presence of 1 to 2 J/Cm'2 UVA light; assay type: functional
HeLa [18] = assay: Drug uptake in human HeLa cells at 1 uM after 6 hrs by fluorescence microscopy; assay type: ADME, cell-based; summary of the method: as §4
HeLa [19] = assay: Phototoxicity against human HeLa cells incubated for 6 hrs followed by UV irradiation at 0.25 J/cm'2 measured after 24 hrs by MTT assay; assay type: functional; summary of the method: as §3
HaCaT [20] = assay: Induction of cell morphological changes in human HaCaT cells assessed as appearance of apoptotic cells with membrane blebbing at 3 to 5 uM after 24 hrs by Hoechst 33258 staining-based phase contrast microscopy in presence of UVA light
HEp-2 [21] = assay: Induction of cell morphological changes in human Hep2 cells assessed as cellular stretching at 3 to 5 uM after 24 hrs by Hoechst 33258 staining-based phase contrast microscopy in presence of UVA light; assay type: functional
[22] = Drug uptake in golgi apparatus of human Hep2 cells at 1 uM after 6 hrs by NBD dye-based fluorescence microscopy; assay type: ADME, cell-based; settings: hep-2, 6 h; summary of the method: as §1
HEp-2 [23] = assay: Induction of microtubule disruption in human Hep2 cells assessed as appearance of extrapoles at LD50 after 24 hrs by immunofluorescence assay in presence of UVA light; assay type: cell-based
HeLa [24] = assay: Induction of cell morphological changes in human HeLa cells assessed as cellular stretching at 3 to 5 uM after 24 hrs by Hoechst 33258 staining-based phase contrast microscopy in presence of UVA light; assay type: functional
HaCaT [25] = assay: Induction of cell morphological changes in human HaCaT cells assessed as cytoplasmic retraction at 3 to 5 uM after 24 hrs by Hoechst 33258 staining-based phase contrast microscopy in presence of UVA light
HaCaT [26] = assay: Induction of necrotic morphological changes in human HaCaT cells at LD50 after 24 hrs by Hoechst 33258 staining-based fluorescence microscopy in presence of UVA light; assay type: cell-based
HeLa [27] = assay: Induction of necrotic morphological changes in human HeLa cells at LD50 after 24 hrs by Hoechst 33258 staining-based fluorescence microscopy in presence of UVA light; assay type: functional, cell-based
[28] = Induction of microtubule disruption in human HaCaT cells at LD50 after 24 hrs by immunofluorescence assay in presence of UVA light; assay type: cell-based
HeLa [29] = assay: Increase in mitotic nuclei level in human HeLa cells at LD50 after 24 hrs by Hoechst 33258 staining-based fluorescence microscopy in presence of UVA light; assay type: functional, cell-based

| SMILES | Drug uptake [1] | viability at 6 h, 3 µM [2] [%] | viability at 6 h, 5 µM [3] [%] | mortality (HaCaT [4]) [%] | Activity [5] | viability at 6 h, 3 µM [6] [%] | Drug uptake [7] | Activity (HEp-2 [8]) | Activity (HeLa [9]) | Activity (HeLa [10]) | Activity (HEp-2 [11]) | Drug uptake [12] | LD50 [13] [×10⁻⁶ M] | Activity (HEp-2 [14]) | Activity (HeLa [15]) | Activity (HaCaT [16]) | Activity (HEp-2 [17]) | Drug uptake (HeLa [18]) | LD50 (HeLa [19]) [×10⁻⁶ M] | Activity (HaCaT [20]) | other results |
| --- | --- | --- | --- | --- | --- | --- | --- | --- | --- | --- | --- | --- | --- | --- | --- | --- | --- | --- | --- | --- | --- |
| COc1cc(C#Cc2ccc(C#Cc3cc(OC)c(C#CCO[C@@H]4O[C@H](CO)[C@@H](O)[C@H](O)[C@H]4O)cc3OC)c(N(C)C)c2)c(OC)cc1C#CCO[C@@H]1O[C@H](CO)[C@@H](O)[C@H](O)[C@H]1O | Active | 96.4 | 96.3 | > 50 | Toxic | 92.4 | Active | Active | Active | Active | Active | Active | 3 | Active | Active | Toxic | Active | Active | 3 | Toxic | Activity (HEp-2 [21]): Active; Drug uptake [22]: Active; Activity (HEp-2 [23]): Active; Activity (HeLa [24]): Active; Activity (HaCaT [25]): Toxic; Activity (HaCaT [26]): Toxic; Activity (HeLa [27]): Active; Activity [28]: Toxic; Activity (HeLa [29]): Active |
| COc1cc(C#Cc2ccc(C#CCO[C@@H]3O[C@H](CO)[C@@H](O)[C@H](O)[C@H]3O)cc2N(C)C)c(OC)cc1C#Cc1ccc(C#CCO[C@@H]2O[C@H](CO)[C@@H](O)[C@H](O)[C@H]2O)cc1N(C)C | Active | 96.6 | 95.7 | > 50 | Toxic | 91.5 | Active | Active | Active | Active | Active | Active | 3 | Active | Active | Toxic | Active | Active | 3 | Toxic | Activity (HEp-2 [21]): Active; Drug uptake [22]: Active; Activity (HEp-2 [23]): Active; Activity (HeLa [24]): Active; Activity (HaCaT [25]): Toxic; Activity (HaCaT [26]): Toxic; Activity (HeLa [27]): Active; Activity [28]: Toxic; Activity (HeLa [29]): Active |
